In ChEMBL document CHEMBL2046300, “A laccase-catalysed one-pot synthesis of aminonaphthoquinones and their anticancer activity” (2012) one finds GI50, CC50 and TGI data, which are given here for twelve molecules.

What all share (format): functional
One experiment relates to TK-10. The experiment is described as follows: Antiproliferative activity against human TK10 cells after 48 hrs by SRB assay. As to conditions: TK-10, 48 h; for CC50: read-out: LC50 (the source's name). Summed up:
(§1)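 Cells kept as monolayers in RPMI with 5% FBS, 2 mM L-glutamine and 50 μg/mL gentamicin (37 °C, 5% CO2), used at passages 3–19. They were plated at 7–10 000 cells/well for 24 h, with a T0 plate TCA-fixed at drug addition. Compounds in DMSO, diluted in medium, at 5 concentrations (0.01–100 μM) for 48 h, duplicate. SRB read at 540 nm; net % growth gave GI50, TGI, LC50.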
On the technique in general: The SRB assay estimates cell density from bound dye.

The next experiment deals with UACC-62. The experiment is described as follows: Antiproliferative activity against human UACC62 cells after 48 hrs by SRB assay. As to conditions: UACC-62, 48 h; for CC50: read-out: LC50 (the source's name). Summed up:
as §1

The subject of a further experiment is MCF7. The experiment is described as follows: Antiproliferative activity against human MCF7 cells after 48 hrs by SRB assay. The note with it: MCF7, 48 h; for CC50: read-out: LC50 (the source's name). Summed up:
as §1

Another experiment concerns HeLa. The experiment is described as follows: Antiproliferative activity against human HeLa cells after 48 hrs by SRB assay. The note with it: for CC50: read-out: LC50 (the source's name).

The structures appear in SMILES notation. Where only a bound is given, the exact number is not on record here.

What is called GI50 is the concentration that inhibits growth by half. Higher therefore signals less potent growth inhibition. By TGI is commonly meant the concentration at which net growth stops. Read a low TGI as greater sensitivity of the cells. Turning to `O=C(O)C1=C(Nc2ccccc2)C(=O)c2ccccc2C1=O`, the GI50 stood at 74.1 µM in the experiment on TK-10, 6.66 µM with UACC-62, 42.6 µM with MCF7 and 49.2 µM with HeLa. Moreover, the CC50 with TK-10 is over 100 µM; with UACC-62, 73.1 µM; in the experiment on MCF7, over 100 µM; with HeLa, over 100 µM. The TGI with UACC-62 is 30.7 µM; with MCF7, over 100 µM; with HeLa, 97.2 µM.
Turning to `CC(C)c1ccc(NC2=C(C(=O)O)C(=O)c3ccccc3C2=O)cc1`, the GI50 in the experiment with TK-10 amounted to 8.38 µM; with UACC-62, 5.19 µM; in the experiment on MCF7, 37.7 µM; in the experiment on HeLa, 38.3 µM. The TGI was 63.6 µM in the experiment with TK-10, 10.8 µM in the experiment with UACC-62, over 100 µM with MCF7 and 73 µM with HeLa. For the same molecule, the CC50 was over 100 µM in the experiment on TK-10, 58.1 µM in the experiment on UACC-62, over 100 µM in the experiment with MCF7 and over 100 µM with HeLa.
For the molecule `O=C(O)C1=C(Nc2ccc(CCO)cc2)C(=O)c2ccccc2C1=O`, the GI50 in the experiment with TK-10 is 91.1 µM; in the experiment on UACC-62 it was 7.17 µM; with MCF7, 54.9 µM; in the experiment with HeLa it was 72.5 µM. Moreover, the TGI with TK-10 was over 100 µM; in the experiment on UACC-62, 35.3 µM; in the experiment with MCF7, over 100 µM; in the experiment with HeLa it was over 100 µM. Also, the CC50 with TK-10 is over 100 µM; with UACC-62 it was 72 µM; in the experiment on MCF7 it was over 100 µM; in the experiment with HeLa it was over 100 µM.
In the case of `N#Cc1cccc(NC2=C(C(=O)O)C(=O)c3ccccc3C2=O)c1`, the GI50 came to 23.7 µM in the experiment with TK-10, 3.99 µM in the experiment on UACC-62, 15.1 µM with MCF7 and 16 µM in the experiment on HeLa. In addition, the TGI in the experiment on TK-10 came to 76.2 µM; with UACC-62, 7.17 µM; in the experiment with MCF7, 53.8 µM; in the experiment with HeLa, 49.1 µM. Also, the CC50 is over 100 µM in the experiment on TK-10, 19.3 µM in the experiment on UACC-62, 92.4 µM in the experiment on MCF7 and 82.3 µM in the experiment with HeLa.
Regarding `O=C(O)C1=C(Nc2cccc(Cl)c2)C(=O)c2ccccc2C1=O`, the GI50 is 35.9 µM with TK-10, 17 µM with UACC-62, 43.2 µM in the experiment on MCF7 and 37.3 µM in the experiment on HeLa. For the same molecule, the TGI in the experiment with TK-10 was over 100 µM; in the experiment on UACC-62, 49.1 µM; in the experiment with MCF7, over 100 µM; in the experiment on HeLa it was 70.7 µM. Besides, the CC50 in the experiment with TK-10 is over 100 µM; in the experiment with UACC-62, 81.2 µM; with MCF7, over 100 µM; in the experiment with HeLa, over 100 µM.
`O=C(O)C1=C(Nc2ccc(Cl)cc2)C(=O)c2ccccc2C1=O`: the GI50 in the experiment with TK-10 came to 13 µM; in the experiment with UACC-62, 3.98 µM; in the experiment on MCF7, 17.2 µM; with HeLa, 24.8 µM. Also, the TGI in the experiment with TK-10 is 79 µM; with UACC-62 it was 7.83 µM; with MCF7 it was 55.1 µM; with HeLa, 55.4 µM. Moreover, the CC50 in the experiment on TK-10 was over 100 µM; in the experiment with UACC-62 it was 55.1 µM; in the experiment on MCF7 it was 93 µM; in the experiment with HeLa, 86.1 µM.
Regarding `O=C(O)C1=C(Nc2ccccc2Cl)C(=O)c2ccccc2C1=O`, the GI50 stood at 80.7 µM in the experiment on TK-10, 31 µM in the experiment with UACC-62, 63.5 µM in the experiment on MCF7 and 28 µM in the experiment with HeLa. Moreover, the TGI is over 100 µM in the experiment with TK-10, 65.8 µM in the experiment on UACC-62, over 100 µM in the experiment with MCF7 and 60.3 µM in the experiment with HeLa. The CC50 with TK-10 was over 100 µM; in the experiment on UACC-62, over 100 µM; in the experiment with MCF7 it was over 100 µM; in the experiment on HeLa, 90.2 µM.
Take `O=C(O)C1=C(Nc2ccc(F)cc2)C(=O)c2ccccc2C1=O`: the GI50 came to 46.6 µM with TK-10, 7.54 µM with UACC-62, 38.1 µM in the experiment on MCF7 and 36.2 µM with HeLa. The TGI in the experiment with TK-10 was over 100 µM; in the experiment on UACC-62 it was 35 µM; with MCF7, 98.9 µM; in the experiment with HeLa, 67.3 µM. Further, the CC50 was over 100 µM in the experiment with TK-10, 72.1 µM in the experiment on UACC-62, over 100 µM in the experiment with MCF7 and 98.4 µM in the experiment with HeLa.
As for `O=C(O)C1=C(Nc2cccc(F)c2)C(=O)c2ccccc2C1=O`, the GI50 in the experiment with TK-10 was found to be 24.7 µM; in the experiment with UACC-62, 5.28 µM; in the experiment with MCF7, 9.08 µM; with HeLa, 28 µM. The TGI is over 100 µM in the experiment on TK-10, 13.7 µM in the experiment on UACC-62, 48.4 µM in the experiment with MCF7 and 60.3 µM in the experiment with HeLa. Also, the CC50 in the experiment with TK-10 was over 100 µM; in the experiment with UACC-62, 59.4 µM; in the experiment with MCF7, 91 µM; in the experiment with HeLa, 92.5 µM.
Turning to `O=C(O)C1=C(Nc2ccccc2F)C(=O)c2ccccc2C1=O`, the GI50 with TK-10 turned out to be 36.9 µM; in the experiment with UACC-62, 5.67 µM; with MCF7 it was 9.84 µM; in the experiment with HeLa, 47.5 µM. Moreover, the TGI in the experiment on TK-10 was over 100 µM; in the experiment on UACC-62, 23.3 µM; with MCF7, 50.8 µM; in the experiment on HeLa, 97 µM. Further, the CC50 in the experiment on TK-10 was over 100 µM; in the experiment on UACC-62 it was 65.4 µM; with MCF7 it was 92.2 µM; with HeLa, over 100 µM.
Turning to `O=C(O)C1=C(Nc2ccc(Cl)cc2F)C(=O)c2ccccc2C1=O`, the GI50 was 13.4 µM in the experiment with TK-10, 4.17 µM in the experiment with UACC-62, 21.4 µM in the experiment with MCF7 and 25.2 µM with HeLa. Further, the TGI worked out at 93.3 µM with TK-10, 7.94 µM with UACC-62, 54.9 µM with MCF7 and 55.5 µM in the experiment with HeLa. Also, the CC50 was over 100 µM in the experiment with TK-10, 40.4 µM in the experiment on UACC-62, 88.5 µM in the experiment with MCF7 and 85.9 µM in the experiment on HeLa.
Regarding `COc1cc([C@@H]2c3cc4c(cc3[C@@H](O[C@@H]3O[C@@H]5CO[C@@H](C)O[C@H]5[C@H](O)[C@H]3O)[C@H]3COC(=O)[C@H]23)OCO4)cc(OC)c1O` [ETOPOSIDE], the GI50 in the experiment with TK-10 amounted to 7.19 µM; in the experiment on UACC-62, 0.89 µM; in the experiment with MCF7, 0.56 µM; with HeLa it was 3.56 µM. Moreover, the TGI was 49.7 µM in the experiment with TK-10, 52.7 µM in the experiment on UACC-62, over 100 µM in the experiment with MCF7 and 40.2 µM with HeLa. Besides, the CC50 is over 100 µM with TK-10, over 100 µM in the experiment with UACC-62, over 100 µM in the experiment on MCF7 and 87.5 µM in the experiment on HeLa.
